Source: ChEMBL document CHEMBL1130178, “Synthesis and evaluation of novel fluorinated methotrexate derivatives for application to rheumatoid arthritis treatment” (J Med Chem, 1997)
≈ marks a conversion by molar mass, not a printed value.

Experiments:
T-cell [1] = assay: Inhibitory activity against Con A-stimulated Tcell proliferation.; assay type: functional, cell-based, Mus musculus
In short: (§1)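 Mouse spleen cells stimulated with mitogen, concanavalin A for T cells or lipopolysaccharide for B cells; inhibition of proliferative response measured, IC50 in ng/mL.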

Mus musculus [2] = species: Mus musculus; assay: Compound dose suppressing antibody production by 75% in mice; assay type: functional
In short: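 Female BDF1 mice (6 weeks old) immunized i.v. with 1 × 10^8 SRBC; sodium salt dissolved in water given orally days 1–3. Serum taken day 7; two-fold serial dilutions in PBS with 5 × 10^-5 M 2-mercaptoethanol mixed with 1% SRBC, 14 h at 25 °C; hemagglutination titer read visually. Dose giving 75% suppression, mg/kg.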

EL4 = assay: Inhibitory growth of EL4 thymoma cell line from C57BL/6 mice; assay type: functional, cell-based; details: Mus musculus
In short: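 EL4 thymoma cells (C57BL/6 origin), 4 × 10^4 per well, exposed to compound in DMSO at final 0–50 μg/mL for 1 day at 37 °C, 5% CO2, humidified air; proliferation then measured.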

[3] = Inhibitory activity against LPS-stimulated B cell proliferation.; assay type: functional, cell-based, Mus musculus; in short: as §1
[4] = Compound dose causing lethality in mice; assay type: toxicity; details: mouse, in vivo
In short: (§2)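 Female BDF1 mice (6 weeks old) were immunized iv with 1 × 10^8 SRBC, then given the test compound's sodium salt in water per os on days 1–3. Serum was taken on day 7 and serially two-fold diluted in PBS with 5 × 10^-5 M 2-mercaptoethanol. 1% SRBC was added, plates were held 14 h at 25 °C, and hemagglutination titer was read visually. Lethal dose is the dose (mg/kg) at which one mouse died; index = lethal dose / dose giving 75% suppression.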

[5] = Safety index = Ratio of lethal dose / suppressive dose value; assay type: toxicity; details: for selectivity ratio: read-out: Safety index; in short: as §2
[6] = Ratio of LD50 / ED50 value against adjuvant arthritis in rats.; assay type: functional
In short: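 Female Lewis rats (7 weeks, 140–160 g) sensitized by subcutaneous injection into left hind paw of 0.05 mL liquid paraffin containing 0.5 mg Mycobacterium butyricum. Compound given orally as 0.6% suspension in arabic gum, five days a week from day 1 (12 days total). Uninjected paw volume measured by plethysmometer until day 17; inhibition versus vehicle control gives ED50; index is LD50/ED50.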

[7] = Lethal dose in rats.; assay type: toxicity; details: rat, in vivo
Rattus norvegicus = species: Rattus norvegicus; assay: Effect on RA model was examined using adjuvant arthritis in rats.; assay type: functional
In short: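 Female Lewis rats (7 weeks, 140–160 g) sensitized by s.c. injection into left hind paw of liquid paraffin containing 0.5 mg Mycobacterium butyricum. 0.6% suspension in arabic gum given orally 5 days/week from day 1 (12 doses). Uninjected paw volume measured by plethysmometer until day 17; ED50 from inhibition versus vehicle control.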

Mus musculus [8] = assay: secondary antibody response in mice at 0.625 mg/kg; assay type: functional
In short: (§3)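 Female BDF1 mice (6 weeks old) immunized i.v. with 1 × 10^5 SRBC on days 0, 7 and 14; sodium salt in water given orally 5 days/week from day 0 (15 doses). Serum taken day 20; hemagglutination titer by serial two-fold dilution with 1% SRBC, 14 h at 25 °C, read visually; mean log2 titer ± SD.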

Mus musculus [9] = assay: secondary antibody response in mice at 2.5 mg/kg; assay type: functional; in short: as §3
Mus musculus [10] = assay: secondary antibody response in mice at 1.25 mg/kg; assay type: functional; in short: as §3
T-cell [11] = assay: Inhibitory activity against Con A-stimulated T cell proliferation.; assay type: functional, cell-based; details: Mus musculus; in short: as §1
[12] = Mus musculus, T-cell, read-out: IC50
[13] = Rattus norvegicus, read-out: ED50

SMILES | IC50 (T-cell [1]; t-cell) [ng/mL] | Suppressive dose (Mus musculus [2]) [mg/kg] | IC50 (EL4) [µM] | IC50 [3] [ng/mL] | Lethal dose [4] [mg/kg] | selectivity ratio [5] | IC50 (T-cell [1]; [12]) [ng/mL] | Ratio [6] | LD50 ([7]; read-out: LD50) [mg/kg] | ED50 (Rattus norvegicus; [13]) [mg/kg] | Safety index [5] | other results
Nc1nc(N)c2nc(CNc3ccc(C(=O)N[C@@H](CC(F)C(=O)O)C(=O)O)cc3C(F)(F)F)cnc2n1 (stereo in doubt; 2vt) | 16.8 (≈ 0.0319 µM) | 5 | > 100 | 19.5 (≈ 0.037 µM) | – | – | – | – | – | – | – | –
Nc1nc(N)c2nc(CNc3ccc(C(=O)N[C@@H](CC(F)C(=O)O)C(=O)O)cc3C(F)(F)F)cnc2n1 (stereo in doubt; 2ve) | 8 (≈ 0.0152 µM) | – | – | 14.3 (≈ 0.0272 µM) | – | – | – | – | – | – | – | –
CN(Cc1cnc2nc(N)nc(N)c2n1)c1ccc(C(=O)N[C@@H](CC(F)C(=O)O)C(=O)O)cc1 (stereo in doubt; 2ie) | 25.9 (≈ 0.0548 µM) | 50 | – | 21 (≈ 0.0445 µM) | 600 | 12 | – | – | – | – | – | –
Nc1nc(N)c2nc(CNc3ccc(C(=O)N[C@@H](CC(F)C(=O)O)C(=O)O)cc3Br)cnc2n1 (stereo partly drawn) | – | 5 | > 100 | 8.2 (≈ 0.0153 µM) | > 200 | > 80 | 2.1 (≈ 0.00391 µM) | 46.5 | 20 | 0.43 | – | –
CCc1cc(C(=O)N[C@@H](CC(F)C(=O)O)C(=O)O)ccc1NCc1cnc2nc(N)nc(N)c2n1 (stereo in doubt; form 2) | 3.2 (≈ 0.00658 µM) | 2.5 | – | 9.2 (≈ 0.0189 µM) | 150 | – | – | 12.2 | – | – | 120 | Log2 (Mus musculus [8]; 0.625 mg/kg): 5.4; Log2 (Mus musculus [9]; 2.5 mg/kg): 4.6; Log2 (Mus musculus [10]; 1.25 mg/kg): 5.2; LD50 [7]: 10.9 mg/kg; ED50 (Rattus norvegicus): 0.89 mg/kg
Cc1cc(C(=O)N[C@@H](CC(F)C(=O)O)C(=O)O)sc1N(C)Cc1cnc2nc(N)nc(N)c2n1 (stereo in doubt; form 2) | 3.8 (≈ 0.00772 µM) | 5 | – | 5.1 (≈ 0.0104 µM) | 150 | – | – | 57.5 | 46 | 0.8 | 60 | –
Cc1cc(C(=O)N[C@@H](CC(F)C(=O)O)C(=O)O)sc1N(C)Cc1cnc2nc(N)nc(N)c2n1 (stereo in doubt; form 1) | 11.5 (≈ 0.0234 µM) | 10 | > 100 | 14.9 (≈ 0.0303 µM) | > 180 | – | – | – | – | – | > 18 | –
CCCc1cc(C(=O)N[C@@H](CC(F)C(=O)O)C(=O)O)ccc1NCc1cnc2nc(N)nc(N)c2n1 (stereo in doubt; form 1) | – | 10 | > 100 | 22.2 (≈ 0.0444 µM) | 200 | – | 5.3 (≈ 0.0106 µM) | – | – | – | 40 | –
Nc1nc(N)c2nc(CNc3ccc(C(=O)N[C@@H](CC(F)C(=O)O)C(=O)O)cc3Cl)cnc2n1 (stereo partly drawn) | – | 0.8 | > 100 | 11.8 (≈ 0.0239 µM) | 80 | 100 | 4.3 (≈ 0.00872 µM) | – | – | – | – | –
Cc1cc(C(=O)N[C@@H](CC(F)C(=O)O)C(=O)O)ccc1NCc1cnc2nc(N)nc(N)c2n1 (stereo in doubt; form 1) | – | 0.31 | > 100 | 9.9 (≈ 0.021 µM) | 12.5 | 40 | 7.8 (≈ 0.0165 µM) | – | – | – | – | –
Cc1cc(C(=O)N[C@@H](CC(F)C(=O)O)C(=O)O)ccc1NCc1cnc2nc(N)nc(N)c2n1 (stereo in doubt; form 2) | 10.7 (≈ 0.0226 µM) | 1.25 | – | 16.5 (≈ 0.0349 µM) | 100 | – | – | – | – | – | 80 | –
CN(Cc1cnc2nc(N)nc(N)c2n1)c1ccc(C(=O)N[C@@H](CC(F)C(=O)O)C(=O)O)cc1 (stereo in doubt; 2it) | 64.6 (≈ 0.137 µM) | >400 | > 100 | 61.5 (≈ 0.13 µM) | – | – | – | – | – | – | – | –
CCc1cc(C(=O)N[C@@H](CC(F)C(=O)O)C(=O)O)ccc1NCc1cnc2nc(N)nc(N)c2n1 (stereo in doubt; form 1) | – | 1.25 | > 100 | 9.7 (≈ 0.0199 µM) | 100 | 160 | 3.8 (≈ 0.00781 µM) | 25 | 20 | 0.8 | – | Log2 (Mus musculus [8]; 0.625 mg/kg): 4.8; Log2 (Mus musculus [9]; 2.5 mg/kg): 3.2; Log2 (Mus musculus [10]; 1.25 mg/kg): 3.8
Nc1nc(N)c2nc(CNc3ccc(C(=O)N[C@@H](CC(F)C(=O)O)C(=O)O)cc3F)cnc2n1 (stereo partly drawn) | – | 1.25 | > 100 | 22.7 (≈ 0.0476 µM) | 200 | 160 | 9.4 (≈ 0.0197 µM) | 46.8 | 29 | 0.62 | – | Log2 (Mus musculus [8]): 6.2; Log2 (Mus musculus [9]): 5.2; Log2 (Mus musculus [10]): 6.8
CN(Cc1cnc2nc(N)nc(N)c2n1)c1ccc(C(=O)N[C@@H](CCC(=O)O)C(=O)O)cc1 [METHOTREXATE] | – | 0.625 | 1.57 | 12.5 (≈ 0.0275 µM) | 40 | 64 | – | – | 0.82 | 0.058 | – | Log2 (Mus musculus [8]): 5.4; Log2 (Mus musculus [9]): 4; Log2 (Mus musculus [10]): 4.2; Safety index [6]: 14.1; IC50 (T-cell [11]): 6.1 ng/mL (≈ 0.0134 µM)
